One data set has as its target hERG (KCNH2) (Homo sapiens, UniProt Q12809). The experiment in a line: Displacement of [3H]Dofetilide from recombinant human ERG at 1 uM after 60 mins by scintillation counting relative to control. To be noted: probe [3H]Dofetilide. (In general: Displacement assays read how much labelled ligand stays bound in the presence of the test substance.)
The target of data set [1] is T1, alpha-1 adrenergic receptor (Rattus norvegicus, UniProt P15823+P23944+P43140).
T1 sequence (P15823 whole entry): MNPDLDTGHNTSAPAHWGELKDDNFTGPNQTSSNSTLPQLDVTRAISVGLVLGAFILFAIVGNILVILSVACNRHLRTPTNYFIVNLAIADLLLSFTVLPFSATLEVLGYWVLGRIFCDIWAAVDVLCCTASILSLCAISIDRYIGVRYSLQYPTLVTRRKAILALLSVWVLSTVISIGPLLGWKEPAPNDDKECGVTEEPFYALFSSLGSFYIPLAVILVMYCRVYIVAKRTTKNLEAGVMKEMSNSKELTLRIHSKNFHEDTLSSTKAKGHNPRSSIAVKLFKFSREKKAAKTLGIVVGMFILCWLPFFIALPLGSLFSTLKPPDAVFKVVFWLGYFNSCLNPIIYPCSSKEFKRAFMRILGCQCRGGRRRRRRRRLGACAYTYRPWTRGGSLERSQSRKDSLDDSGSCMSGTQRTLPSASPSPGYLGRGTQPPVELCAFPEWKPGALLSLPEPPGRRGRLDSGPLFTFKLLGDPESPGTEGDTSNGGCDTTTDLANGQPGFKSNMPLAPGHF
T1 sequence (P23944 whole entry): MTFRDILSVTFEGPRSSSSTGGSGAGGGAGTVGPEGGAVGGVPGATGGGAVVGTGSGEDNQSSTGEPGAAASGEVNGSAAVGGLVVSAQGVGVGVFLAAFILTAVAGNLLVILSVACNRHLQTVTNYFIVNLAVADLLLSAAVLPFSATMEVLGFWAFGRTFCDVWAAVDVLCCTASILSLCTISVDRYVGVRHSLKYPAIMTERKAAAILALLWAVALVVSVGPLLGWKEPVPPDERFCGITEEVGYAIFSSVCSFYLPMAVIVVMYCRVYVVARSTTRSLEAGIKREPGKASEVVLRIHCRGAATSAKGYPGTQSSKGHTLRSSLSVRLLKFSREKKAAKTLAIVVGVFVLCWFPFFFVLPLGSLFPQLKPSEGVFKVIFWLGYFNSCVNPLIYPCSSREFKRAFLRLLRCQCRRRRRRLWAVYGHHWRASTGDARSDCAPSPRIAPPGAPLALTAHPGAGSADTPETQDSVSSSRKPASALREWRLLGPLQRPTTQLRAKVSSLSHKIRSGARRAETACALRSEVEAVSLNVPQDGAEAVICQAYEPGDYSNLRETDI
T1 sequence (P43140 whole entry): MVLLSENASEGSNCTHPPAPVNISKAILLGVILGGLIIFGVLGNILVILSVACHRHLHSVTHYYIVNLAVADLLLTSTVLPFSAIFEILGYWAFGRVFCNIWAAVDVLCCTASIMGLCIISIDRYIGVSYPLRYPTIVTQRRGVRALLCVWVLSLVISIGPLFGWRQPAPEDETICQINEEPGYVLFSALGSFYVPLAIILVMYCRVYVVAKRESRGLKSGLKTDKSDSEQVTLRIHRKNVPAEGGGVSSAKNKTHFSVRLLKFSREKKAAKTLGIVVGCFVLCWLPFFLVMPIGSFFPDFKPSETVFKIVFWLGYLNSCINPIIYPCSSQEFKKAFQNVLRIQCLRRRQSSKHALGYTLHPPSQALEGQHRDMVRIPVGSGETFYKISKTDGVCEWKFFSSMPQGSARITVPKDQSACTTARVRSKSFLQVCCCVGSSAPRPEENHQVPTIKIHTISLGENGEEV
Briefly: Displacement of [3H]prazosin from rat brain alpha-1 adrenergic receptor at 1 uM after 60 mins by scintillation counting relative to control. The settings on record: rat brain alpha-1 adrenergic receptor preparation, probe [3H]prazosin.

In data set [2] the target is Sodium-dependent serotonin transporter (Homo sapiens) (UniProt P31645). Briefly: Displacement of [3H]imipramine from recombinant human SERT at 1 uM after 60 mins by scintillation counting relative to control.
Data set [3] can be described thus: Tmax in Wistar rat at 10 mg/kg, po administered as single dose by LC/MS analysis. The class given is ADME, organism-based. The settings on record: in vivo. Summed up:
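Male Wistar rats (229–272 g), fasted 16 h before and 4 h after dosing, given 10 mg/kg orally in water. Four rats per time point at 15 min, 30 min, 1, 2, 4 and 8 h. Plasma (K3EDTA) and brain homogenate collected and analysed by LC-MS/MS.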

The target in data set [4] is T2, 5-hydroxytryptamine receptor 1A (Homo sapiens, UniProt P08908).
T2 sequence (P08908 whole entry): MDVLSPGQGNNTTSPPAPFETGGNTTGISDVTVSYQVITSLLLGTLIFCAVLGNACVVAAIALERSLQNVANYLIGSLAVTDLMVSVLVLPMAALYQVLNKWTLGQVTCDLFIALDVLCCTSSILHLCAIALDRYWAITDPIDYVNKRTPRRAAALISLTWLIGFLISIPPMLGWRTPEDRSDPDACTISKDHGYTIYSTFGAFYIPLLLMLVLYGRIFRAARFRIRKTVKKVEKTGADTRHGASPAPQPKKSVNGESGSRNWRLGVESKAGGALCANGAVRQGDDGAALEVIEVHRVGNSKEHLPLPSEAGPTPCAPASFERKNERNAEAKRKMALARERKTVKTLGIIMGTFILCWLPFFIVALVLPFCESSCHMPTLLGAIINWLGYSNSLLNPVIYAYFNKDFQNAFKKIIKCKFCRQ
Briefly: Displacement of [3H]-8-OH-DPAT from human 5HT1AR expressed in HEK293 cell membranes after 1 hr by microbeta counting method. Summed up: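 HEK293 (5-HT1A, 5-HT6, 5-HT7b, D2L) or CHO-K1 (5-HT2A) membranes, all Tris–HCl with 4 mM MgCl2 plus receptor-specific EDTA/pargyline/ascorbate (D2L adds NaCl, KCl, CaCl2). Nonspecific binding: 10 μM 5-HT (5-HT1A, 5-HT7), chlorpromazine (5-HT2A), methiothepine (5-HT6), haloperidol (D2L). Triplicate, 7–8 concentrations (10⁻¹¹–10⁻⁴ M), filtration; Ki via Cheng–Prusoff, mean of three experiments.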

Chain of hERG (KCNH2) (Q12809 whole entry): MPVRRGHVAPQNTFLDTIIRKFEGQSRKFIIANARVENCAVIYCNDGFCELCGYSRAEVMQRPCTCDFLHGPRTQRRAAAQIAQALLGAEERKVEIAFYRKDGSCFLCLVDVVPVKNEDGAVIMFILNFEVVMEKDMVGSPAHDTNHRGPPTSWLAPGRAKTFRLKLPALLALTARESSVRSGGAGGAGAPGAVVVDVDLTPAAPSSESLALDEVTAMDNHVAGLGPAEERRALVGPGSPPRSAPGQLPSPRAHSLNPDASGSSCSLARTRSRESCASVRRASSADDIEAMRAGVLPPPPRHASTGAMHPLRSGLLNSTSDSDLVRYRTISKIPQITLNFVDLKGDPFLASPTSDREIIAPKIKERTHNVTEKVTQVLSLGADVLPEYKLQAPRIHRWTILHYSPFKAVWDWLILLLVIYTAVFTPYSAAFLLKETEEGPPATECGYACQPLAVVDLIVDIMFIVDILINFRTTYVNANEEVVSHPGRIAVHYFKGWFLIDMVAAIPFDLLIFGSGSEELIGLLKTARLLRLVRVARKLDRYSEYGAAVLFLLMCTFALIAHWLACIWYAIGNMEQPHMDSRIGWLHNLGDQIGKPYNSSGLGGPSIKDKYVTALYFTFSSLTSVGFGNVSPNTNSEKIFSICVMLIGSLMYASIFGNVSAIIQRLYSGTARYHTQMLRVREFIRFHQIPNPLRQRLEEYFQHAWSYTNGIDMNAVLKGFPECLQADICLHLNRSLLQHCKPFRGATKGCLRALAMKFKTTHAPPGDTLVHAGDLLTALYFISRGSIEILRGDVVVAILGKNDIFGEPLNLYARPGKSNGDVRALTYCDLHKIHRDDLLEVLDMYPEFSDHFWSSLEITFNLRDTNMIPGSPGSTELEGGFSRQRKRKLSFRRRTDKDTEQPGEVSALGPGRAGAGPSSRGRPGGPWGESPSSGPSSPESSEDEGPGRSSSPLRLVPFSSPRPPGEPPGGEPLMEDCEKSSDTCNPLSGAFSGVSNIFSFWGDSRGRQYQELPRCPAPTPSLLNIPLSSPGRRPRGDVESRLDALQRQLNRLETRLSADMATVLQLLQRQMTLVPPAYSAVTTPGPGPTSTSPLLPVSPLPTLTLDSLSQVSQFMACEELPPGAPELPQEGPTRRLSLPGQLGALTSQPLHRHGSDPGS
Chain of Sodium-dependent serotonin transporter (Homo sapiens) (P31645 whole entry, looked up): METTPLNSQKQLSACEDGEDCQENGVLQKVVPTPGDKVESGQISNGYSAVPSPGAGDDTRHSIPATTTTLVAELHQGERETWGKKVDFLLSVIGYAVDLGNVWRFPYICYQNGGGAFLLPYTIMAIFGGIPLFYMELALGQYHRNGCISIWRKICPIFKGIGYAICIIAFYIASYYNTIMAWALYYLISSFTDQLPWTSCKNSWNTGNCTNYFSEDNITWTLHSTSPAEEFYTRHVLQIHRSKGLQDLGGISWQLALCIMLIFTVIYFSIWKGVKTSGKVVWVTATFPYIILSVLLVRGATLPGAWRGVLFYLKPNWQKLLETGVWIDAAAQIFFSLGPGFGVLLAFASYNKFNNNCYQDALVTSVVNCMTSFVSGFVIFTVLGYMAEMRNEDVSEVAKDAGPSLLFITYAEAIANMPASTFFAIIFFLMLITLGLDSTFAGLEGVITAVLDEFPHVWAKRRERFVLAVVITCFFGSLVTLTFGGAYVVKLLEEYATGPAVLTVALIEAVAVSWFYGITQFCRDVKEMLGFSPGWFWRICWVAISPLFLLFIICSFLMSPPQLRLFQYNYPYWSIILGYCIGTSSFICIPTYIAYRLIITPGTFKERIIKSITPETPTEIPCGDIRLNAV

In general, inhibition refers to the drop in the measured response relative to a control, in per cent. As a reminder, the Tmax is the time from dosing to the highest level. In general, Ki refers to a dissociation constant, usually derived from enzyme kinetics or from competition with a known ligand. A low value points to higher affinity. On to `CCc1nc2c(N3CCNCC3)ccnc2n1Cc1cccc(F)c1`, for which the inhibition at 1 h, 1 µM was -6.1% at hERG (KCNH2) and 0.2% in data set [1]. The inhibition in data set [2] worked out at 1.9%. In data set [3], the Tmax is 15 min. The compound further came in with a Ki in data set [4] of 2.79 µM.

(Values after ChEMBL document CHEMBL4145461, “Novel non-sulfonamide 5-HT6 receptor partial inverse agonist in a group of imidazo[4,5-b]pyridines with cognition enhancing properties” (Eur J Med Chem, 2018).)
